Experimental data published in PMC7312786 (Biochemistry, 2018).
Where “and” joins values, the source holds several entries; their conditions need not be identical. Identical values can stand only once.

Experiments:
hpol η [1] = biological target: T1, hpol η (Homo sapiens, UniProt Q9Y253); experiment: Fluorescence-based DNA polymerase activity assay, hpol η; type: biochemical; conditions: 20 μM PNR-7-02; mean (±SD), three experiments
T1 sequence (Q9Y253 1-437): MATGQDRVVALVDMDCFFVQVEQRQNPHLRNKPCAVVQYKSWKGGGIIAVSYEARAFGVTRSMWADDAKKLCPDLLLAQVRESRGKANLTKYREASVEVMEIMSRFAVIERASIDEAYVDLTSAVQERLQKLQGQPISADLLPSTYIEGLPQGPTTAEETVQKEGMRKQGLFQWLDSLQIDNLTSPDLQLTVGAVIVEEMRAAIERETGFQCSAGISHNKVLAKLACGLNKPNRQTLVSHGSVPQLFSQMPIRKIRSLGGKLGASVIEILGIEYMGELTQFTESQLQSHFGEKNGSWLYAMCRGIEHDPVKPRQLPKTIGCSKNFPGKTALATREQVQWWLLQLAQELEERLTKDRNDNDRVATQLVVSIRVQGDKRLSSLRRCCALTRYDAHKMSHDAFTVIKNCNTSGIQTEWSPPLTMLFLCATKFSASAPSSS

hpol η [2] = biological target: T1, hpol η; experiment: Gel-based pol extension assay, hpol η; type: biochemical; conditions: read-out: IC50, hpol η, gel-based assay; best-fit value (95% confidence interval), three experiments
hpol ι = biological target: T2, hpol ι (Homo sapiens, UniProt Q9UNA4); experiment: Gel-based pol extension assay, hpol ι; type: biochemical; conditions: relative to hpol η / hRev1
T2 sequence (Q9UNA4 1-446): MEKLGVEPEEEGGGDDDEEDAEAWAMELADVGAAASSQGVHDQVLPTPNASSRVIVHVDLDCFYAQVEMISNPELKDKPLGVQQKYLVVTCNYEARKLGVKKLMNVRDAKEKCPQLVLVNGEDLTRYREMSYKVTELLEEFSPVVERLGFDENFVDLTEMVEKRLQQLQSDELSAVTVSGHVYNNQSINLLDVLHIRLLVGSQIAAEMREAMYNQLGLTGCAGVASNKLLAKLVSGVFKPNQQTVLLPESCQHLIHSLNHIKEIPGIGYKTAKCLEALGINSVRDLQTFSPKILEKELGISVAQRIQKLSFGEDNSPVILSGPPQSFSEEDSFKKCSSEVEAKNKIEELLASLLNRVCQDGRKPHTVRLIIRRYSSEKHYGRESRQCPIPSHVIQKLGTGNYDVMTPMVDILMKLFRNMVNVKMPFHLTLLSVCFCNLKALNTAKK
Procedure, shortened: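 Gel extension assay with hpol ι core (residues 1–446) or hpol κ core (residues 19–526). Enzyme 2 nM preincubated 5 min with increasing test compound in 50 mM HEPES pH 7.5, 50 mM NaCl, 1 mM DTT, 0.1 mg/mL BSA, 10% glycerol. Started at 37 °C with 200 nM FAM-labeled 13/18-mer primer–template, 10 μM each dNTP, 5 mM MgCl₂. Quench: 20 mM EDTA/95% formamide, 95 °C. Triplicate; IC50 mean ± SD.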

hpol θ = biological target: T3, hpol θ (Homo sapiens, UniProt O75417); experiment: Fluorescence-based pol activity assay, hpol θ; type: biochemical; conditions: 20 μM PNR-7-02; mean (±SD)
T3 sequence (O75417 1792-2590): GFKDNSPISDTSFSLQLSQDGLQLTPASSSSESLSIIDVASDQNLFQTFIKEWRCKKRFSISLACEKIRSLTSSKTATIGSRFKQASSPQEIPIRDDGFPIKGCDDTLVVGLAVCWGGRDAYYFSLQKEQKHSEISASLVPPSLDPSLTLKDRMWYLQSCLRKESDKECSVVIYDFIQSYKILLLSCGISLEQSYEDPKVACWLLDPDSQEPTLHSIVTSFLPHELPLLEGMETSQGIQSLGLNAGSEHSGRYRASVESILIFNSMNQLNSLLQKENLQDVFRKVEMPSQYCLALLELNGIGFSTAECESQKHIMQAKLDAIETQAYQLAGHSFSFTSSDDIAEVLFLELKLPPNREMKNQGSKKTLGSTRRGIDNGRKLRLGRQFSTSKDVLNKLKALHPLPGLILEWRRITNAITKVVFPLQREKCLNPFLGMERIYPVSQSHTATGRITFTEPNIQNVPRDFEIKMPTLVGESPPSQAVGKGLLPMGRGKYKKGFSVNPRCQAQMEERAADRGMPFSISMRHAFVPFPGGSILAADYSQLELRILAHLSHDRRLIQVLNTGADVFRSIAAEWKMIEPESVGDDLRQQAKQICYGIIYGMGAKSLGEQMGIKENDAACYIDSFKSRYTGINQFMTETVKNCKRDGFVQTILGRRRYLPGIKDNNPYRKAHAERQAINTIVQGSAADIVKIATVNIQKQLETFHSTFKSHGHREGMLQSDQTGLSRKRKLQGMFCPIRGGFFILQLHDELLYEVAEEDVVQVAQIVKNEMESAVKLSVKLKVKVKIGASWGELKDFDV

hpol β = hpol β (Homo sapiens, UniProt P06746); experiment: Fluorescence-based pol activity assay, hpol β; type: biochemical; conditions: 20 μM PNR-7-02
hpol η [3] = biological target: T1, hpol η; experiment: Steady-state kinetic analysis of hpol η activity; type: biochemical
hpol η [4] = biological target: T1, hpol η; experiment: HPG labeling / MS protein footprinting of hpol η; type: binding; conditions: 20 and 100 μM PNR-7-02
Procedure, shortened: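 Protein footprinting: hpol η (10 μM) preincubated 10 min at 37 °C with 20 μM (1:2) or 100 μM (1:10) test compound in 50 mM HEPES pH 7.8, 10 mM MgCl₂, 10% DMSO. Then 500 μM HPG for 60 min at 37 °C in the dark; quenched with 200 mM arginine. SDS-PAGE, then MS. Modified arginine taken as fraction of total per residue, normalized to the HPG-alone sample.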

[5] = system: γH2AX in hpol η-proficient HAP-1 cells; experiment: γH2AX immunoblotting, hpol η-proficient HAP-1 cells; type: cell-based, human; conditions: PNR-7-02 alone
Procedure, shortened: (§1)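 HAP-1 cells treated with DMSO or 0.5 μM CDDP combined with 0.1 or 1 μM test compound. Pellets lysed at 4 °C in HEPES pH 7.5/Triton X-100 buffer with phosphatase and protease inhibitors. 30–40 μg protein run on 4–20% SDS-PAGE, transferred to nitrocellulose. Probed with anti-γH2AX (S139) 1:1500 and HRP anti-rabbit 1:4000; β-actin loading control; chemiluminescence. Bands normalized to β-actin, relative to DMSO; three biological replicates; t test.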

[6] = system: γH2AX in hpol η-deficient HAP-1 cells; experiment: γH2AX immunoblotting, hpol η-deficient HAP-1 cells; type: cell-based, human
Procedure, shortened: as §1

For `O=C1NC(=S)NC(=O)C1=Cc1cn(Cc2ccc3ccccc3c2)c2ccc(Cl)cc12` [PNR-7-02, 5-((5-chloro-1-(naphthalen-2-ylmethyl)-1H-indol-3-yl)methylene)-2-thioxodihydropyrimidine-4,6-(1H,5H)-dione], the “Pol activity relative to DMSO control, hpol η” value (hpol η [1]) was 4.4 (±3.8) % and < 5%, the IC50 (hpol η [2]) was 8 µM and the “Increase in IC50 against hpol η (so in the source); first of 'hpols η and κ')” value (hpol ι) was roughly 3 fold. The “Pol activity relative to DMSO control, hpol θ” value (hpol θ) was 86 (±1) %, the “Effect on hpol β” value (hpol β) was “no effect” and the “Pol activity relative to DMSO control, hpol β” value (hpol β; mean (±SD)) was 103 (±8) %. For the same molecule, the “Effect on KM,dTTP of hpol η” value (hpol η [3]; 0–9 μM PNR-7-02) was “nonlinear increase”, the “Effect on kcat of hpol η” value (hpol η [3]; PNR-7-02 near or below the IC50) was “no change” and the “HPG modification of Arg351 of hpol η” value (hpol η [4]) was “completely abrogated”. For the same molecule, the μH2AX formation [5] was “did not change”, the “μH2AX, combination treatment versus CDDP alone” value ([6]; CDDP + PNR-7-02) was “did not increase” and the μH2AX formation ([6]; PNR-7-02 alone) was “did not change”.
